Experimental data taken from ChEMBL document CHEMBL1125904, “Synthesis and anthelmintic activity of 3'-benzoylurea derivatives of 6-phenyl-2,3,5,6-tetrahydroimidazo[2,1-b]thiazole” (1991).

What was measured:
Format in all cases: functional
[1] = test system: Ovis aries; assay: Anthelmintic activity (in Vivo)in sheep as percentage reduction versus control (by administration of benzimidazole-susceptible L3 larvae of Trichostrongylus colubriformis intraruminally) at 15 mg/kg po
Method in brief: (§1)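 Sheep on lucerne/oaten chaff were infected intraruminally on day 0 with benzimidazole-susceptible L3 larvae (H. contortus 6000, O. circumcincta 8000, T. colubriformis 8000). They were allocated on day-27 faecal egg counts and weight (n = 4-7). A single intraruminal dose in 0.5% Na CMC/0.9% saline was given on day 28, with an untreated control per assay. On day 35, adult worms in abomasum and small intestine were counted as % reduction vs control.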

[2] = test system: Ovis aries; assay: Anthelmintic activity (in Vivo)in sheep as percentage reduction versus control (by administration of benzimidazole-susceptible L3 larvae of Trichostrongylus colubriformis intraruminally) at 10 mg/kg po; method in brief: as §1
[3] = test system: Ovis aries; assay: Anthelmintic activity (in Vivo)in sheep as percentage reduction versus control (by administration of benzimidazole-susceptible L3 larvae of Haemonchus contortus intraruminally)at 15 mg/kg po; method in brief: as §1
[4] = test system: Heligmosomoides polygyrus; assay: Anthelmintic activity ( in Vivo ) in mouse, as percentage reduction of Nematospiroides dubius at 500 PPM
Method in brief: (§2)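 Mice infected by oral gavage with 35-40 N. dubius L3 larvae plus 5000 H. nana eggs each. From 24 h post-infection, groups of four fed compound ad lib in powdered lab chow (31-1000 ppm) for 18 days. Killed on day 19; N. dubius counted in duodenum under dissecting microscope. Percent reduction computed from mean worm counts, treated vs untreated control.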

[5] = test system: Ovis aries; assay: Anthelmintic activity (in Vivo)in sheep as percentage reduction versus control (by administration of benzimidazole-susceptible L3 larvae of Ostertagia circumcincta intraruminally)at 10 mg/kg po; method in brief: as §1
[6] = test system: Heligmosomoides polygyrus; assay: Anthelmintic activity ( in Vivo ) in mouse, as percentage reduction of Nematospiroides dubius at 62 PPM; method in brief: as §2
[7] = test system: Heligmosomoides polygyrus; assay: Anthelmintic activity ( in Vivo ) in mouse, as percentage reduction of Nematospiroides dubius at 125 PPM; method in brief: as §2
[8] = test system: Ovis aries; assay: Anthelmintic activity (in Vivo)in sheep as percentage reduction versus control (by administration of benzimidazole-susceptible L3 larvae of Ostertagia circumcincta intraruminally)at 15 mg/kg po; method in brief: as §1
[9] = test system: Ovis aries; assay: Anthelmintic activity (in Vivo)in sheep as percentage reduction versus control (by administration of benzimidazole-susceptible L3 larvae of Haemonchus contortus intraruminally)at 10 mg/kg po; method in brief: as §1
[10] = test system: Ovis aries; assay: Anthelmintic activity (in Vivo)in sheep as percentage reduction versus control (by administration of benzimidazole-susceptible L3 larvae of Haemonchus contortus intraruminally)at 5 mg/kg po; method in brief: as §1
[11] = test system: Ovis aries; assay: Anthelmintic activity (in Vivo)in sheep as percentage reduction versus control (by administration of benzimidazole-susceptible L3 larvae of Ostertagia circumcincta intraruminally)at 5 mg/kg po; method in brief: as §1
[12] = test system: Heligmosomoides polygyrus; assay: Anthelmintic activity ( in Vivo ) in mouse, as percentage reduction of Nematospiroides dubius at 250 PPM; method in brief: as §2
[13] = test system: Ovis aries; assay: Anthelmintic activity (in Vivo)in sheep as percentage reduction versus control (by administration of benzimidazole-susceptible L3 larvae of Trichostrongylus colubriformis intraruminally) at 5 mg/kg po; method in brief: as §1
[14] = test system: Ovis aries; assay: Anthelmintic activity (in Vivo)in sheep as percentage reduction versus control (by administration of benzimidazole-susceptible L3 larvae of T colubriformis intraruminally) at 10 mg/kg po; method in brief: as §1
[15] = test system: Ovis aries; assay: Anthelmintic activity (in Vivo)in sheep as percentage reduction versus control (by administration of benzimidazole-susceptible L3 larvae of H contortus intraruminally)at 5 mg/kg po; method in brief: as §1
[16] = test system: Ovis aries; assay: Anthelmintic activity (in Vivo)in sheep as percentage reduction versus control (by administration of benzimidazole-susceptible L3 larvae of T colubriformis intraruminally) at 5 mg/kg po; method in brief: as §1
[17] = test system: Ovis aries; assay: Anthelmintic activity (in Vivo)in sheep as percentage reduction versus control (by administration of benzimidazole-susceptible L3 larvae of O circumcincta intraruminally)at 5 mg/kg po; method in brief: as §1
[18] = test system: Ovis aries; assay: Anthelmintic activity (in Vivo)in sheep as percentage reduction versus control (by administration of benzimidazole-susceptible L3 larvae of O circumcincta intraruminally)at 10 mg/kg po; method in brief: as §1
[19] = test system: Ovis aries; assay: Anthelmintic activity (in Vivo)in sheep as percentage reduction versus control (by administration of benzimidazole-susceptible L3 larvae of H contortus intraruminally)at 10 mg/kg po; method in brief: as §1
[20] = test system: Heligmosomoides polygyrus; assay: Anthelmintic activity ( in Vivo ) in mouse, as percentage reduction of Nematospiroides dubius at 1000 PPM; method in brief: as §2
[21] = test system: Ovis aries; assay: Anthelmintic activity (in Vivo)in sheep as percentage reduction versus control (by administration of […] L3 larvae of Trichostrongylus colubriformis intraruminally) at 30 mg/kg po (Benzimidazole resistant strain)
Method in brief: (§3)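 Sheep fed lucerne/oaten chaff were infected intraruminally with L3 larvae of a drug-resistant strain (benzimidazole-resistant; for O. circumcincta, benzimidazole-, levamisole- and morantel-resistant). They were grouped by faecal egg counts (n = 4-7) and dosed once intraruminally on day 28 in 0.5% Na CMC/saline. Adult worms were counted on day 35 as % reduction vs untreated control.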

[22] = test system: Ovis aries; assay: Anthelmintic activity (in Vivo) in sheep as percentage reduction versus control (by administration of […] L3 larvae of Ostertagia circumcincta intraruminally)at 30 mg/kg po (Benzimidazole, levamisole and morantel resistant strain); method in brief: as §3
[23] = test system: Ovis aries; assay: Anthelmintic activity (in Vivo)in sheep as percentage reduction versus control (by administration of benzimidazole-susceptible L3 larvae of Ostertagia circumcincta intraruminally)at 30 mg/kg po; method in brief: as §1
[24] = test system: Ovis aries; assay: Anthelmintic activity (in Vivo)in sheep as percentage reduction versus control (by administration of benzimidazole-susceptible L3 larvae of Haemonchus contortus intraruminally)at 30 mg/kg po; method in brief: as §1
[25] = test system: Ovis aries; assay: Anthelmintic activity (in Vivo)in sheep as percentage reduction versus control (by administration of […] L3 larvae of Haemonchus contortus intraruminally)at 30 mg/kg po (Benzimidazole resistant strain); method in brief: as §3
[26] = test system: Ovis aries; assay: Anthelmintic activity (in Vivo)in sheep as percentage reduction versus control (by administration of benzimidazole-susceptible L3 larvae of Trichostrongylus colubriformis intraruminally) at 30 mg/kg po; method in brief: as §1
[27] = test system: Heligmosomoides polygyrus; assay: Anthelmintic activity ( in Vivo ) in mouse, as percentage reduction of Nematospiroides dubius at 31 PPM; method in brief: as §2
[28] = test system: Ovis aries; assay: Anthelmintic activity (in Vivo)in sheep as percentage reduction versus control (by administration of benzimidazole-susceptible L3 larvae of Trichostrongylus colubriformis intraruminally) at 10.9 mg/kg po; method in brief: as §1
[29] = test system: Ovis aries; assay: Anthelmintic activity (in Vivo)in sheep as percentage reduction versus control (by administration of benzimidazole-susceptible L3 larvae of Haemonchus contortus intraruminally)at 16.4 mg/kg po; method in brief: as §1
[30] = test system: Ovis aries; assay: Anthelmintic activity (in Vivo)in sheep as percentage reduction versus control (by administration of benzimidazole-susceptible L3 larvae of Ostertagia circumcincta intraruminally)at 10.9 mg/kg po; method in brief: as §1
[31] = test system: Ovis aries; assay: Anthelmintic activity (in Vivo)in sheep as percentage reduction versus control (by administration of benzimidazole-susceptible L3 larvae of Haemonchus contortus intraruminally)at 10.9 mg/kg po; method in brief: as §1
[32] = test system: Ovis aries; assay: Anthelmintic activity (in Vivo)in sheep as percentage reduction versus control (by administration of benzimidazole-susceptible L3 larvae of Trichostrongylus colubriformis intraruminally) at 16.4 mg/kg po; method in brief: as §1
[33] = test system: Ovis aries; assay: Anthelmintic activity (in Vivo)in sheep as percentage reduction versus control (by administration of benzimidazole-susceptible L3 larvae of Ostertagia circumcincta intraruminally)at 16.4 mg/kg po; method in brief: as §1

| SMILES | Reduction [4] | Reduction [6] | Reduction [7] | Reduction [12] | other results |
| --- | --- | --- | --- | --- | --- |
| O=C(NC(=O)c1c(F)cccc1F)Nc1cccc([C@H]2CN3CCSC3=N2)c1 | 100% | 0% | 26% | 100% | Reduction [1]: 98%; Reduction [2]: 96%; Reduction [3]: 86%; Reduction [5]: 64%; Reduction [8]: 74%; Reduction [9]: 90%; Reduction [10]: 74%; Reduction [11]: 56%; Reduction [13]: 75% |
| O=C(NC(=O)c1ccc(C(F)(F)F)cc1)Nc1cccc([C@H]2CN3CCSC3=N2)c1 |  |  | 0% | 43% | Reduction [14]: 40%; Reduction [15]: 27%; Reduction [16]: 15%; Reduction [17]: 33%; Reduction [18]: 29%; Reduction [19]: 59% |
| CC(C)(C)c1ccc(C(=O)NC(=O)Nc2cccc(C3CN4CCSC4=N3)c2)cc1 (centres undefined) |  |  |  | 0% |  |
| O=C(NC(=O)c1ccc(C(=O)c2ccccc2)cc1)Nc1cccc(C2CN3CCSC3=N2)c1 (centres undefined) |  |  |  | 0% | Reduction [20]: 100% |
| O=C(NC(=O)c1ccc([N+](=O)[O-])cc1)Nc1cccc(C2CN3CCSC3=N2)c1 (centres undefined) |  |  |  |  | Reduction [20]: 0% |
| O=C(NC(=O)c1ccc(OC(F)(F)F)cc1)Nc1cccc(C2CN3CCSC3=N2)c1 (centres undefined) |  |  |  | 0% |  |
| O=C(NC(=O)c1ccc(F)cc1)Nc1cccc(C2CN3CCSC3=N2)c1 (centres undefined) | 43% |  |  | 0% |  |
| O=C(NC(=O)c1cccc([N+](=O)[O-])c1)Nc1cccc(C2CN3CCSC3=N2)c1 (centres undefined) |  |  |  | 0% |  |
| O=C(NC(=O)c1ccc(I)cc1)Nc1cccc(C2CN3CCSC3=N2)c1 (centres undefined) |  |  |  | 0% |  |
| COc1ccc(C(=O)NC(=O)Nc2cccc(C3CN4CCSC4=N3)c2)cc1 (centres undefined) |  |  |  |  | Reduction [20]: 0% |
| O=C(NC(=O)c1c(F)cccc1F)Nc1cccc(C2CN3CCSC3=N2)c1 (centres undefined) | 100% | 0% | 76% | 100% | Reduction [1]: 100%; Reduction [3]: 92%; Reduction [21]: 92%; Reduction [22]: 55%; Reduction [8]: 75%; Reduction [23]: 93%; Reduction [24]: 98%; Reduction [25]: 100%; Reduction [26]: 99% |
| O=C(NC(=O)c1ccccc1Cl)Nc1cccc(C2CN3CCSC3=N2)c1 (centres undefined) |  | 0% | 56% | 100% |  |
| COc1ccccc1C(=O)NC(=O)Nc1cccc(C2CN3CCSC3=N2)c1 (centres undefined) |  |  |  | 0% |  |
| O=C(NC(=O)c1ccccc1[N+](=O)[O-])Nc1cccc(C2CN3CCSC3=N2)c1 (centres undefined) | 0% |  |  |  |  |
| O=C(NC(=O)c1ccc(C(F)(F)F)cc1)Nc1cccc(C2CN3CCSC3=N2)c1 (centres undefined) | 100% | 43% | 96% | 100% | Reduction [27]: 0% |
| O=C(NC(=O)c1ccccc1F)Nc1cccc(C2CN3CCSC3=N2)c1 (centres undefined) |  | 40% | 95% |  | Reduction [27]: 0% |
| O=C(NC(=O)c1c(Cl)cccc1Cl)Nc1cccc(C2CN3CCSC3=N2)c1 (centres undefined) | 0% |  |  |  | Reduction [20]: 56% |
| N#Cc1ccc(C(=O)NC(=O)Nc2cccc(C3CN4CCSC4=N3)c2)cc1 (centres undefined) |  |  |  | 0% |  |
| O=C(NC(=O)c1ccccc1)Nc1cccc(C2CN3CCSC3=N2)c1 (centres undefined) | 0% |  |  |  | Reduction [20]: 59% |
| O=C(NC(=O)c1cc(F)cc(F)c1)Nc1cccc(C2CN3CCSC3=N2)c1 (centres undefined) | 0% |  |  |  |  |
| O=C(NC(=O)c1ccc(Cl)cc1)Nc1cccc(C2CN3CCSC3=N2)c1 (centres undefined) | 0% |  |  |  |  |
| Cl.O=C(NC(=O)c1c(F)cccc1F)Nc1cccc(C2CN3CCSC3=N2)c1 (centres undefined) |  |  |  |  | Reduction [28]: 93%; Reduction [29]: 78%; Reduction [30]: 52%; Reduction [31]: 64%; Reduction [32]: 99%; Reduction [33]: 82% |
| c1ccc([C@H]2CN3CCSC3=N2)cc1 [LEVAMISOLE] | 100% | 100% |  |  | Reduction [27]: 60% |
| COC(=O)Nc1nc2cc([S+]([O-])c3ccccc3)ccc2[nH]1 (centres undefined) [OXFENDAZOLE] |  | 100% | 100% |  | Reduction [27]: 100% |
| c1ccc(C2CN3CCSC3=N2)cc1 (centres undefined) [TETRAMISOLE] | 100% | 0% | 100% |  |  |
